From ChEMBL document CHEMBL1149321, “Synthesis, radiosynthesis, and biological evaluation of carbon-11 and iodine-123 labeled 2beta-carbomethoxy-3beta-[4'-((Z)-2-haloethenyl)phenyl]tropanes: candidate radioligands for in vivo imaging of the serotonin transporter” (J Med Chem, 2004)

Legend:
Rattus norvegicus [1] = assay: Distribution in striatum of rat brain after intravenous administration by using [123I]-ZIET after 30 min; type: ADME, organism-based; details: in vivo, 0.5 h
Method in brief: (§1)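 Male Sprague–Dawley rats (200–250 g), fed ad libitum, given ~20 μCi radiotracer iv via tail-vein cannula in 0.2 mL 10% ethanol/saline under ketamine/xylazine im anesthesia. Killed at 5, 30, 60 or 120 min (n = 5; n = 4 at 120 min). Brain regions dissected, weighed, gamma-counted with dose standards, decay-corrected; mean %ID/g ± SE.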

Rattus norvegicus [2] = assay: Distribution of the radio labelled compound in occipital cortex of rat brain after intravenous administration in presence of reboxetine after 60 min; type: ADME, organism-based; details: in vivo, 1 h
Method in brief: (§2)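 Male Sprague–Dawley rats (200–250 g) under ketamine/xylazine anaesthesia with tail-vein cannulas. Blocker or none given 15 min before ~20 μCi [123I] tracer iv in 0.2 mL 10% ethanol/saline; blocker dose 4 mg/kg.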

Rattus norvegicus [3] = assay: Distribution of the radio labelled compound in frontal cortex of rat brain after intravenous administration in presence of reboxetine after 60 min; type: ADME, organism-based; details: in vivo, 1 h; method in brief: as §2
Rattus norvegicus [4] = assay: Distribution of the radio labelled compound in striatum of rat brain after intravenous administration in presence of RTI-113 after 60 min; type: ADME, organism-based; details: in vivo, 1 h; method in brief: as §2
Rattus norvegicus [5] = assay: Distribution of the radio labelled compound in brainstem of rat brain after intravenous administration in presence of RTI-113 after 60 min; type: ADME, organism-based; details: in vivo, 1 h
Method in brief: (§3)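 Male Sprague–Dawley rats (200–250 g), ketamine/xylazine anesthesia, tail-vein cannula. Blocker (4 mg/kg) or nothing given 15 min before iv [123I]ZIET in 10% ethanol/saline. Killed 60 min post-tracer.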

[6] = Ratio of radioactivity in hypothalamus of rat brain to that of rat cerebellum after intravenous administration after 30 min; type: functional
Method in brief: (§4)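 Male Sprague–Dawley rats (200–250 g) given ~20 μCi [123I] tracer iv in 0.2 mL 10% ethanol/saline under ketamine/xylazine; killed at 5, 30, 60, 120 min (n = 5; n = 4 at 120 min). Brain regions dissected, gamma counted, decay-corrected to %ID/g; regional uptake divided by cerebellum.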

[7] = Ratio of radioactivity in frontal cortex of rat brain to that of rat cerebellum after intravenous administration after 120 min; type: functional; method in brief: as §4
[8] = Ratio of radioactivity in occipital cortex of rat brain to that of rat cerebellum after intravenous administration after 60 min; type: functional; method in brief: as §4
Rattus norvegicus [9] = assay: Distribution of the radio labelled compound in cerebellum of rat brain after intravenous administration in absence of blocker after 60 min; type: ADME, organism-based; details: in vivo, 1 h; method in brief: as §3
Rattus norvegicus [10] = assay: Distribution in striatum of rat brain after intravenous administration by using [123I]ZIET after 60 min; type: ADME, organism-based; details: in vivo, 1 h; method in brief: as §1
Rattus norvegicus [11] = assay: Distribution in blood of rat brain after intravenous administration by using [123I]ZIET after 120 min; type: ADME, organism-based; details: in vivo, 2 h; method in brief: as §1
Rattus norvegicus [12] = assay: Distribution in blood […] after intravenous administration by using [123I]-ZIET after 60 min; type: ADME, organism-based; details: in vivo, 1 h; method in brief: as §1
Rattus norvegicus [13] = assay: Distribution of the radio labelled compound in brainstem of rat brain after intravenous administration in presence of citalopram after 60 min; type: ADME, organism-based; details: in vivo, 1 h; method in brief: as §3
Rattus norvegicus [14] = assay: Distribution of the radio labelled compound in rest of rat brain after intravenous administration in presence of reboxetine after 60 min; type: ADME, organism-based; details: in vivo, 1 h; method in brief: as §2
[15] = Ratio of radioactivity in frontal cortex of rat brain to that of rat cerebellum after intravenous administration after 30 min; type: functional; method in brief: as §4
[16] = Ratio of radioactivity in frontal cortex of rat brain to that of rat cerebellum after intravenous administration after 60 min; type: functional; method in brief: as §4
Rattus norvegicus [17] = assay: Distribution in brainstem of rat brain after intravenous administration by using [123I]ZIET after 60 min; type: ADME, organism-based; details: in vivo, 1 h; method in brief: as §1
[18] = Ratio of radioactivity in striatum of rat brain to that of rat cerebellum after intravenous administration after 120 min; type: functional; method in brief: as §4
Rattus norvegicus [19] = assay: Distribution of the radio labelled compound in cerebellum of rat brain after intravenous administration in presence of citalopram after 60 min; type: ADME, organism-based; details: in vivo, 1 h; method in brief: as §2
Rattus norvegicus [20] = assay: Distribution in hypothalamus of rat brain after intravenous administration by using [123I]ZIET after 60 min; type: ADME, organism-based; details: in vivo, 1 h; method in brief: as §1

COC(=O)C1C(c2ccc(/C=C\[123I])cc2)CC2CCC1N2C (stereo not given)
Activity (Rattus norvegicus [1]): 0.76 | Activity (Rattus norvegicus [2]): 0.42 | Activity (Rattus norvegicus [3]): 0.47 | Activity (Rattus norvegicus [4]): 0.45 | Activity (Rattus norvegicus [5]): 0.35 | Ratio [6]: 1.6 | Ratio [7]: 3.4 | Ratio [8]: 2.3 | Activity (Rattus norvegicus [9]): 0.15 | Activity (Rattus norvegicus [10]): 0.71 | Activity (Rattus norvegicus [11]): 0.38 | Activity (Rattus norvegicus [12]): 0.43 | Activity (Rattus norvegicus [13]): 0.14 | Activity (Rattus norvegicus [14]): 0.34 | Ratio [15]: 2 | Ratio [16]: 2.6 | Activity (Rattus norvegicus [17]): 0.54 | Ratio [18]: 3.7 | Activity (Rattus norvegicus [19]): 0.1 | Activity (Rattus norvegicus [20]): 0.69
